Measurements published in ChEMBL document CHEMBL1124747, “Properties of the nucleic acid photoaffinity labeling agent 3-azidoamsacrine” (J Med Chem, 1990).

Legend:
[1] = Ability to block cleavage of G/GNCC site in Restriction endonuclease Sau961 with the light activated test compound/DNA ratio 1(no. of sites=15); += light activation
Summary of the method: (§1)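 pBR322 plasmid mixed with drug at 0.015, 0.12 or 0.48 mM (drug:DNA 1:8, 1:1 or 4:1), equilibrated on ice 30 min in the dark in 5 mM potassium phosphate pH 5.5, then irradiated 1 h with a medium-pressure Hg lamp (<340 nm filtered); dark set kept as control. Digested overnight with 10× excess enzyme plus DTT; fragments resolved on 1.2% agarose in TBE.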

[2] = Relative mutation induction for L5178Y cells was evaluated at dose 0.008 mg/mL in dark-II condition (expt-I); format: functional, Mus musculus
[3] = Ability to block cleavage of G/ANTC site in Hinf1 enzyme with the light activated test compound/DNA ratio 4(no. of sites=10); += light activation; summary of the method: as §1
[4] = Mutation frequency for L5178Y cells was evaluated at dose 0.008 mg/mL in dark-II condition (expt-I); format: functional, Mus musculus
Summary of the method: (§2)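 L5178Y suspension cells (3 × 10^6/mL, 5% CO2, 37 °C, shaking) exposed 20 h without activating enzyme; light arm irradiated 6.5 min (Hg lamp, <340 nm filtered). Cells washed, grown 24 h more and kept at 3 × 10^5/mL. Viability from 200 cells in soft agar; TFT (0.1 mg/mL) resistant colonies from 10^6 cells in triplicate dishes, counted at 10 days.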

[5] = Half-life was evaluated in water in the presence of light; format: ADME
[6] = Viability of L5178Y cells was evaluated at dose 0.005 mg/mL in dark condition (expt-II); format: functional, Mus musculus
Summary of the method: (§3)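 L5178Y cells were exposed for 20 h at 3 × 10^6 cells/mL. Light arms then received 6.5 min of Hg-lamp irradiation filtered to remove light below 340 nm. Cells were washed twice in Fischer's medium, grown a further 24 h and held at 3 × 10^5 cells/mL. For viability, 200 cells were plated in soft-agar cloning medium in triplicate dishes, and colonies were counted by an automated counter after 10 days.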

[7] = Induction frequency for L5178Y cells was evaluated at dose 0.005 mg/mL in light condition (expt-II); format: functional, Mus musculus; summary of the method: as §2
[8] = Relative mutation induction for L5178Y cells was evaluated at dose 0.005 mg/mL in dark condition (expt-II); format: functional, Mus musculus; summary of the method: as §2
[9] = Ability to block cleavage of […] site in NciI enzyme with the light activated test compound/DNA ratio 4(no. of sites=10); += light activation; summary of the method: as §1
[10] = Relative mutation induction for L5178Y cells was evaluated at dose 0.005 mg/mL in light condition (expt-II); format: functional, Mus musculus; summary of the method: as §2
[11] = Ability to block cleavage of GG/CC site in HaeIII enzyme with the light activated test compound/DNA ratio 1(no. of sites=22); += light activation; summary of the method: as §1
[12] = Relative toxicity against mammalian L5178Y cells at dose 0.008 mg/mL in light-2 condition (expt-I); format: functional, Mus musculus
Summary of the method: (§4)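 L5178Y mouse cells in suspension, 3 × 10^6 cells/mL, were exposed for 20 h at 37 °C in a shaker at 150 rpm under 5% CO2, without an activating enzyme. Light arms were irradiated for 6.5 min with a medium-pressure Hg lamp filtered to remove light below 340 nm; dark arms were not. Toxicity was taken as the Coulter-counted density of treated cells versus solvent control.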

[13] = Relative toxicity against mammalian L5178Y cells at dose 0.005 mg/mL in light-1 condition (expt-I); format: functional, Mus musculus; summary of the method: as §4
[14] = Ability to block cleavage of GCC/GGC site in NaeI enzyme with the light activated test compound/DNA ratio 4(no. of sites=4); += light activation; summary of the method: as §1
[15] = Viability of L5178Y cells was evaluated at dose 0.005 mg/mL in light condition (expt-II); format: functional, Mus musculus; summary of the method: as §3
[16] = Ability to block cleavage of AG/CT site in AluI enzyme with the light activated test compound, DNA ratio 1:8(no. of sites=16); += light activation; summary of the method: as §1
[17] = Relative toxicity against mammalian L5178Y cells at dose 0.005 mg/mL in light condition (expt-II); format: functional, Mus musculus; summary of the method: as §4
[18] = Viability of L5178Y cells was evaluated at dose 0.008 mg/mL in light-II condition (expt-I); format: functional, Mus musculus; summary of the method: as §3
[19] = Ability to block cleavage of GCC/GGC site in NaeI enzyme with the light activated test compound/DNA ratio 1(no. of sites=4); += light activation; summary of the method: as §1
[20] = Relative mutation induction for L5178Y cells was evaluated at dose 0.005 mg/mL in light-I condition (expt-I); format: functional, Mus musculus; summary of the method: as §2
[21] = Ability to block cleavage of C/CGG site in HpaII enzyme with the light activated test compound/DNA ratio 1(no. of sites=26); += light activation; summary of the method: as §1
[22] = Ability to block cleavage of AG/CT site in AluI enzyme with the light activated test compound, DNA ratio 1(no. of sites=16); += light activation; summary of the method: as §1
[23] = Relative toxicity against mammalian L5178Y cells at dose 0.005 mg/mL in dark-1 condition (expt-I); format: functional, Mus musculus; summary of the method: as §4
[24] = Ability to block cleavage of G/ANTC site in Hinf1 enzyme with the light activated test compound/DNA ratio 1:8(no. of sites=10); += light activation; summary of the method: as §1
[25] = Mean value of mutation induction for L5178Y cells was evaluated at dose 0.008 mg/mL in light-II condition (expt-I); format: functional, Mus musculus; summary of the method: as §2
[26] = Induction frequency for L5178Y cells was evaluated at dose 0.005 mg/mL in dark-I condition (expt-I); format: functional, Mus musculus; summary of the method: as §2
[27] = Mutation frequency for L5178Y cells was evaluated at dose 0.005 mg/mL in dark-I condition (expt-I); format: functional, Mus musculus; summary of the method: as §2
[28] = Mutation frequency for L5178Y cells was evaluated at dose 0.005 mg/mL in light-I condition (expt-I); format: functional, Mus musculus; summary of the method: as §2
[29] = Mean value of mutation induction for L5178Y cells was evaluated at dose 0.005 mg/mL in light-I condition (expt-I); format: functional, Mus musculus; summary of the method: as §2
[30] = Induction frequency for L5178Y cells was evaluated at dose 0.008 mg/mL in dark-II condition (expt-I); format: functional, Mus musculus; summary of the method: as §2
[31] = Ability to block cleavage of TTT/AAA site in DraI enzyme with the light activated test compound/DNA ratio 1:8(no. of sites=3); += light activation; summary of the method: as §1
[32] = Ability to block cleavage of C/CGG site in HpaII enzyme with the light activated test compound/DNA ratio 4(no. of sites=26); += light activation; summary of the method: as §1
[33] = Viability of L5178Y cells was evaluated at dose 0.008 mg/mL in dark-II condition (expt-I); format: functional, Mus musculus; summary of the method: as §3
[34] = Mean value of mutation induction for L5178Y cells was evaluated at dose 0.005 mg/mL in dark-I condition (expt-I); format: functional, Mus musculus; summary of the method: as §2
[35] = Induction frequency for L5178Y cells was evaluated at dose 0.005 mg/mL in light-I condition (expt-I); format: functional, Mus musculus; summary of the method: as §2
[36] = Ability to block cleavage of G/GNCC site in Restriction endonuclease Sau961 with the light activated test compound/DNA ratio 1:8(no. of sites=15); += light activation; summary of the method: as §1

Compound: COc1cc(NS(C)(=O)=O)ccc1Nc1c2ccccc2nc2cc(N=[N+]=[N-])ccc12.Cl
- Blockage activity [1]: Light activation
- Relative activity [2]: 23
- Blockage activity [3]: Light activation
- Mutation frequency [4]: 565 10e6 F
- half-life [5]: 2.02 min
- Viability [6]: 37.7
- Induced frequency [7]: 411
- Relative activity [8]: 124
- Blockage activity [9]: Light activation
- Relative activity [10]: 28
- Blockage activity [11]: Light activation
- Relative toxicity [12]: 55
- Relative toxicity [13]: 69
- Blockage activity [14]: Light activation
- Viability [15]: 35.7
- Blockage activity [16]: Light activation
- Relative toxicity [17]: 65
- Viability [18]: 0
- Blockage activity [19]: Light activation
- Relative activity [20]: 30
- Blockage activity [21]: Light activation
- Blockage activity [22]: Light activation
- Relative toxicity [23]: 69
- Blockage activity [24]: Light activation
- Mean value [25]: 0
- Induced frequency [26]: 319
- Mutation frequency [27]: 427 10e6 F
- Mutation frequency [28]: 434 10e6 F
- Mean value [29]: 123.7
- Induced frequency [30]: 457
- Blockage activity [31]: Light activation
- Blockage activity [32]: Light activation
- Viability [33]: 22.3
- Mean value [34]: 99.7
- Induced frequency [35]: 280
- Blockage activity [36]: Light activation
